High-throughput results: PubChem, Broad Institute
Cneo AK release – causes C. neoformans cell lysis; adenylate kinase release luminescence, 4 h; normalised: neutral wells 0, clomiphene wells 100; lysis activity, % at 15 µM; actives 0.2% (n = 360,000); AID 651654;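 active = mean lysis activity across replicates of at least 80%, whatever share of replicates individually reach that level; inactive = mean lysis activity below 80%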
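Assay system: C. neoformans cells. Amount: yeast cell density of 5 × 10^6 cells/mL. Technique: AK luminescence. Buffer or medium: YPD. Times: static 4 h at 37 °C with compound, 1 h detection. Dosing: single-point compound dose. Read-out: lysis from increased AK signal.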
rRNA inh HTS – selective bacterial rRNA inhibition in E. coli. actives 1.6% (n = 350,000). AID 720706. E. coli WT GFP vs humanized-ribosome RFP mutants, fluorescence, 24 h; active compounds read low; DMSO median 0, no signal -100. GFP signal change (wild-type ribosome), % (no concentration beside the values);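 active = significant combined selectivity score with lowered wild-type GFP, culture density cut under 30%, mutant RFP and density less affected; inactive = any of these conditions unmet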
F508del corr – CFTR F508del correction in bronchial cells; CFBE cells, YFP halide quenching; stimulated with forskolin plus potentiator P3; % fluorescence drop versus neutral controls; activity (quench increase), % at 7.58 µM; actives 0.36% (n = 350,000); AID 720511;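 active = mean added fluorescence quench of at least 8% versus neutral control, with both replicates also reaching 8%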;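 also: cells transiently co-express mutant CFTR-F508del with the halide-sensitive YFP; corrector assay measuring rescue of mutant channel to the surface after 24 h compound exposure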
miR-122 sensor – miR-122 inhibition in Huh7 cells; activation (reporter increase), % at 12.5 µM; AID 602342; Huh7 miR-122 Renilla luciferase sensor, 48 h; neutral wells = 0, positive control = 100; actives 0.3% (n = 340,000);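 active = mean replicate activation score at least 90 and every replicate individually at or above 90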;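 also: higher luciferase means less miR-122 activity so hits act as miR-122 inhibitors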
GSIS activator – GLuc luminescence reporter in INS-1E cells, primary screen for activators of glucose-dependent secretion of insulin. INS-1E GLuc reporter insulin secretion, 2-3 h. activation, % at 16.6 µM. actives 0.61% (n = 370,000). AID 743287;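 active = lowest replicate activation of at least 40%, so every replicate reaches that level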;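 also: 0% = median of neutral control wells and 100% = median of IBMX positive control wells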
Env fusion inh – blocks HIV Env-driven cell-cell fusion | actives 1.1% (n = 360,000) | AID 651610 | inhibition, % at 12.3 µM | HeLa-JRFL Env/CEM21 cell fusion, luciferase;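 active = mean replicate inhibition score of at least 50 and every replicate individually at or above 50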;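 also: 0% = plate neutral controls and 100% = maraviroc near 300 nM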
Starred values were filed as active, the others as inactive; · = not tested or not shown; ! = not active in a repeat; [ ] = dose if it differs, or a comment. In the library only some 3.1% were active in any assay of this set; here they are far more common.

SMILES	Cneo AK release	rRNA inh HTS	F508del corr	miR-122 sensor	GSIS activator	Env fusion inh
CC(C)NC(=O)Nc1ccc2c(c1)CC(=O)N([C@@H](C)CO)C[C@H](C)[C@H](CN(C)Cc1ccc(Oc3ccccc3)cc1)O2	-3	-7	2	6[16.7 µM]	-33	·
N#C[C@@H]1[C@H](c2ccc(C3=CCCCC3)cc2)[C@@H](CO)N1C(=O)Cc1ccncc1	-5	0	2	·	1	·
Cc1cccc(-c2ccc(C3[C@@H]4CN(C(=O)Nc5ccccc5)C[C@H]3N4)cc2)c1 (some centres undefined)	·	-62	-1	·	-20	·
c1ccc(N=NC2=NN(c3ccccc3)CS2)cc1	-3	-30*	0	·	27	-39
CC1CCCN(S(=O)(=O)c2ccc([N+](=O)[O-])cc2)C1 (centres undefined)	1	16	1	-2	11	0
COc1cc2c(cc1NC(=O)C(C)Sc1cccc[n+]1[O-])oc1ccccc12 (centres undefined)	·	-33*	·	·	37	8
Cc1c(Cl)cccc1NC(=O)CNC(=O)C1CC(=O)N(C2CCCC2)C1 (centres undefined)	2	2	2	-11	30	·
CO[C@H]1CN(C)C(=O)c2ccc(NC(C)=O)cc2OC[C@H](C)N(C(=O)c2ccncc2)C[C@@H]1C	82*	2	2	27[16.7 µM]	-8	·
C[C@@H]1CCCCO[C@H](CN(C)Cc2ccncc2)[C@@H](C)CN([C@@H](C)CO)C(=O)c2cc(NC(=O)Nc3ccccc3)ccc2O1	81*	-1	-1	26[16.7 µM]	-19	-43[16.7 µM]
Cc1ccc(S(=O)(=O)NCC(=O)N/N=C/c2ccccc2O)cc1	-2	-31*	0	-8	0	-8
CS(=O)(=O)c1nc(-c2ccc(F)cc2)cc(C(F)(F)F)n1	·	-34*	-1	·	3	-15
CO[C@H]1CN(C)C(=O)c2cc(NC(=O)C3CCOCC3)ccc2OC[C@@H](C)N(Cc2cccnc2)C[C@H]1C	1	4	-1	·	7	3[16.7 µM]
COC(=O)c1cn(C(=O)c2ccc(C)cc2C)c2ccccc12	·	1	11*	46	2	-177
Cc1ccc(SCCNC(=O)/C=C/c2ccc(Cl)cc2)cc1	·	·	·	·	-22	-73
CCCC(=O)Nc1ccc2c(c1)OC[C@@H](C)N(C(=O)C1CCCC1)C[C@@H](C)[C@H](OC)CN(C)C2=O	1	1	-5	-3[16.7 µM]	-1	-21[16.7 µM]
CN(C)c1ccc(N=Nc2ccccc2Br)cc1	-1	-12	-1	7	-10	-153
Cc1cccc(C)c1NC(=O)C1c2ccccc2Oc2ccccc21	·	·	·	·	51*	-10
CN(C)C(=O)c1cccc(-c2ccc([C@H]3[C@H]4CN(C(=O)C5CCCC5)CC(=O)N4[C@H]3CO)cc2)c1	·	6	1	·	-4	·
O=C(NCc1cccc(F)c1)[C@@H]1[C@@H](CO)[C@@H]2Cn3c(ccc(-c4cccnc4)c3=O)[C@H]1N2CC1CC1	-1	0	·	·	0	67*[16.7 µM]
CCOC(=O)N1CCN(C(=O)C2CCC(=O)N(CCCN3CCCC3=O)C2)CC1 (centres undefined)	12	10	8.5*	3	-7	-35
CC(C)CC#Cc1cnc2c(c1)C(=O)N([C@H](C)CO)C[C@H](C)[C@H](CN(C)C(=O)c1cccnc1)O2	82*	1	0	18[16.7 µM]	5	-5[16.7 µM]
CC1=C(C(=O)OCc2ccccc2)C(c2ccc(C#N)cc2)NC(=O)N1CCCC(=O)O (centres undefined)	2	-17*	0	4	24	-78
COc1ccc(C(=O)C(C)N(C(=O)c2ccc(Cl)cc2Cl)N2C(=O)C3C4C=CC(C4)C3C2=O)cc1 (centres undefined)	0	·	·	2	·	123*
CCN(CC)C(=S)SSC(=S)N(CC)CC	-3	0	14*	-3	19	·
C[C@H]1CN([C@@H](C)CO)C(=O)c2cc(C#CCN(C)C)cnc2O[C@@H]1CN(C)S(=O)(=O)c1ccccc1	8	4	1	7[16.7 µM]	9	-2[16.7 µM]
SMILES	Cneo AK release	rRNA inh HTS	F508del corr	miR-122 sensor	GSIS activator	Env fusion inh
COc1cccc(C#Cc2cnc3c(c2)C(=O)N([C@H](C)CO)C[C@@H](C)[C@@H](CN(C)C(=O)C2CCOCC2)O3)c1	81*	7	0	4[16.7 µM]	13	-3[16.7 µM]
O=C(Nc1cccnc1)c1cc(-c2ccccc2)on1	-2	·	·	-2	·	6
O=C(Cc1ccccc1)NCC(=O)N/N=C/c1ccc(C(=O)O)cc1	-3	17	-1	-6	-6	3
CNC[C@H]1Oc2cc(Br)ccc2S(=O)(=O)N([C@H](C)CO)C[C@H]1C	91*!	-1	-2	-12	9	-2
CCOC(=O)[C@H]1[C@H]2COc3ccc(Br)cc3[C@@H]2N2C(=O)c3ccc(C)cc3NC(=O)[C@@]12C	0	-9	1	·	-7	-243
Cc1cccc2nc(-c3ccco3)c(Nc3ccccc3)n12	-1	3	-2	3	41*	4
c1ccc(-c2nc3c4ccccc4ccn3c2CN2CCOCC2)cc1	-5	-29*	-4	4	6	-6
